Screening results: PubChem, The Scripps Research Institute Molecular Screening Center
An excerpt weighted towards active compounds, which were near 4.6% of everything screened.
TAAR1 antagonist: antagonists of human TAAR1; inhibition, % at 3 µM; 1.5% of 360,000 active; AID 624466; CHO RD-HGA16 TAAR1, Fluo-8 calcium fluorescence, antagonist;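 active = inhibition above a per-plate cutoff, the mean inhibition of test compounds on that plate plus 3 SD, cut at about 49% in these data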
Target sequence (Q96RJ0 whole entry, looked up): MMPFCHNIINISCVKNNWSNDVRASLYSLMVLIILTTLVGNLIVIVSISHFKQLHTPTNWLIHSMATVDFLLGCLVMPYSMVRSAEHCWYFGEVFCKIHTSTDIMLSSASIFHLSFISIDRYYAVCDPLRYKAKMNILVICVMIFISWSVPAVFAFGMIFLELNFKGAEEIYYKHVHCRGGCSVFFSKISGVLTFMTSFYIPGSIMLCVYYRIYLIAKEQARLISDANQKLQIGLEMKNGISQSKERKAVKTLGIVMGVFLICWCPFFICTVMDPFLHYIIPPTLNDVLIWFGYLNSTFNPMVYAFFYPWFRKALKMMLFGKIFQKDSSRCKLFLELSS
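Material: CHO RD-HGA16 cells bearing hTAAR1; compound dosing: one-point dosing, 3 µM nominal final; schedule: dye loading 75 min at 37 °C, then 30 min room temperature; measured by: calcium fluorescence with Fluo-8; control set: vehicle and agonist controls; replication: n of 1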
CHO parental Ca: counter-screen: ATP calcium response change in parental CHO cells; parental CHO-K1, ATP-induced calcium, Fluo-8 fluorescence; inhibition, % at 5.6 µM; 0.63% of 330,000 active;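 active = inhibition above that plate's mean sample inhibition plus 3 SD, cut at about 26% in these data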
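Material – parental CHO cells · Reagent – ATP stimulus · Compound – single nominal dose of 5.6 µM per compound · Detection – Fluo-8 fluorescence · Read-out basis – percent inhibition of calcium signal · Controls – ATP-challenged DMSO wells low, unchallenged DMSO wells high · Repeats – no replicates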
GPR7 antagonist: human neuropeptides B/W receptor 1 antagonism. GPR7-expressing cells, fluorescence antagonist assay. 1.1% of 290,000 active. inhibition, % at 4.4 µM. AID 1861. P48145; in the data active = inhibition above about 16%, passing the limit was not always enough;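 note: cells stimulated with the agonist NPW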
OX1R antag-1: human HCRTR1 antagonism; 0.43% of 330,000 active; inhibition, % at 5 µM; CHO/OX1R cells, Fluo-8 calcium fluorescence, orexin A;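 active = inhibition above its plate's threshold, mean inhibition of all tested compounds on the plate plus 3 SD, cut at about 37% in these data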
Target sequence (O43613 whole entry, looked up): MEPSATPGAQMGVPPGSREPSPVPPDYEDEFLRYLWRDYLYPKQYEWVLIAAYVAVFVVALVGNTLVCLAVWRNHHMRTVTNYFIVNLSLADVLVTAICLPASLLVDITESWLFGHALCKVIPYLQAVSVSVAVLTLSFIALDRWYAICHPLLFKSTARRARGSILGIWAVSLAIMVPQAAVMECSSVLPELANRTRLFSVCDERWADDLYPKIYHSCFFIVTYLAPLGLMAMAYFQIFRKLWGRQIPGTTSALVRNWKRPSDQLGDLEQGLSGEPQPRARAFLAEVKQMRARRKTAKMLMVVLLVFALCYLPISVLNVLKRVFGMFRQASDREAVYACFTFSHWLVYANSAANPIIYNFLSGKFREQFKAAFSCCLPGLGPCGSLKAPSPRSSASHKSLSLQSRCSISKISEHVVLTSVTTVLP
OX1R antag-2: blocks the human orexin 1 receptor; O43613; OX1R-expressing cells, FRET antagonist read-out; inhibition, % at 6.6 µM; 1.8% of 330,000 active; AID 485270; in the data active = inhibition mostly above about 38%, no sharp cut-off; inactive = mostly below about 40%
TAAR1 agonist: agonists of human TAAR1; Q96RJ0; CHO RD-HGA16 TAAR1, Fluo-8 calcium fluorescence; vehicle wells 0%, saturating PEA agonist 100%; activation, % at 3 µM; 0.99% of 360,000 active; AID 624467;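 active = activation above the mean activation of all test compounds in the run plus 3 SD, cut at about 38% in these data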
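Test system: RD-HGA16 (CHO) cells co-expressing Gα16 and hTAAR1 / Benchmarks: DMSO vehicle as 0%, PEA at EC100 as 100% / Repeats: no replicates (n 1) / Measure: % activation from peak over basal fluorescence ratio, DMSO-to-PEA scaled / Timing: 17-24 h plating, Fluo-8 75 min 37 °C, 30 min RT / Technique: kinetic Fluo-8 calcium fluorescence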
OX1R Ca confirm: confirmation of human orexin 1 receptor antagonists; shares compounds with OX1R antag-1; CHO/OX1R cells, orexin A calcium Fluo-8 fluorescence; inhibition, % at 5 µM; 38% of 1,100 active; in the data active = inhibition above about 29%
CHO Ca triplic: counter-screen for OX1R antagonists: effect in parental CHO cells | parental CHO-K1, ATP-induced calcium, Fluo-8 fluorescence | shares compounds with OX1R antag-1 | AID 492965 | 9.3% of 1,100 active | inhibition, % at 5.6 µM;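 active = inhibition above a per-plate limit, the mean inhibition of that plate's test compounds plus 3 SD, cut at about 25% in these data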
OX1R HTRF confirm: OX1R (human) antagonism, HTRF confirmed. 49% of 1,800 active. OX1R-expressing cells, HTRF antagonist assay. inhibition, % at 6.6 µM. AID 492964. shares compounds with OX1R antag-2; in the data active = inhibition above about 55%;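 note: CHO cells expressing OX1R stimulated with orexin A at about EC80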
CHO-K1 HTRF cnt: counter-screen for OX1R antagonists: effect in parental CHO-K1 cells; shares compounds with OX1R antag-2; HTRF counterscreen; inhibition, % at 6.6 µM; 48% of 1,800 active; AID 493232; in the data active = inhibition above about 17%
TAAR1 nonsel count: counter-screen for TAAR1 antagonists: nonselective antagonists; 77% of 2,400 active; inhibition, % at 3 µM; AID 651780; shares compounds with TAAR1 antagonist; counterscreen cell line, calcium fluorescence, antagonist mode; in the data active = inhibition above about 22%;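 note: CHO-Ga16 host cells stimulated with ATP at an EC80 level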
TAAR1 ant conf: confirmation of human TAAR1 antagonists. shares compounds with TAAR1 antagonist. TAAR1-expressing cells, fluorescence antagonist read-out. inhibition, % at 3 µM. 40% of 2,400 active. AID 651785; in the data active = inhibition above about 49%;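 note: CHO-Ga16 host cells challenged with agonist PEA near its EC80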
Ga16 nonsel ag: nonselective Ga16 agonist in TAAR1 antagonist counter-screen. shares compounds with TAAR1 antagonist. Ga16-expressing cells, calcium fluorescence, agonist counterscreen. activation, % at 3 µM. 18% of 2,400 active; in the data active = activation above about 12%
TAAR1 ag count: counter-screen for human TAAR1 antagonists: TAAR1 agonists | hTAAR1 cell line, fluorescence activation, agonist mode | AID 651955 | activation, % at 3 µM | 2% of 2,400 active | shares compounds with TAAR1 antagonist; in the data active = activation above about 37%;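 note: CHO cells stably expressing TAAR1 with calcium dye readout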
Each line names hits and unclear results; the compound was inactive in the other large screens (follow-up assays come after a bar, where shown).

CCn1c(-c2ccccc2)c[nH]c1=S	none
CCN(CC)S(=O)(=O)c1ccc(N2CCOCC2)c(NS(=O)(=O)c2ccc(Cl)s2)c1	none (no result: CHO parental Ca, GPR7 antagonist, OX1R antag-1, OX1R antag-2)
Cc1nc(N)sc1N=Nc1ccc(Br)cc1	none
C=CCn1c(CCCOc2ccc(Cl)cc2Cl)nnc1SCC(=O)Nc1nccs1	TAAR1 antagonist 49 | OX1R Ca confirm inactive | CHO Ca triplic inactive | TAAR1 nonsel count 32 | TAAR1 ant conf inactive | Ga16 nonsel ag inactive | TAAR1 ag count inactive
C=CCn1c(SCC(=O)Nc2ccc3c(c2)OCO3)nnc1-c1ccccc1	none
COc1ccc(CCNc2cc(C)[nH]c(=O)c2)cc1OC	OX1R antag-2 45 | OX1R Ca confirm inactive | CHO Ca triplic inactive | OX1R HTRF confirm inactive | CHO-K1 HTRF cnt inactive
COc1cc(NCCCC(C)N)c2ncccc2c1 (configuration not stated)	none (no result: CHO parental Ca, OX1R antag-1, OX1R antag-2)
NS(=O)(=O)c1ccc(CCNC(=O)COC(=O)CCc2c[nH]c3ccccc23)cc1	none (no result: GPR7 antagonist) | OX1R Ca confirm inactive | CHO Ca triplic inactive
CCOC(=O)C1=C(COC(=O)/C=C/c2cccc(OC)c2)NC(=O)NC1C (configuration not stated)	TAAR1 antagonist 67, OX1R antag-2 73 | OX1R Ca confirm 31 | CHO Ca triplic inactive | OX1R HTRF confirm inactive | CHO-K1 HTRF cnt inactive | TAAR1 nonsel count 22 | TAAR1 ant conf 53 | Ga16 nonsel ag inactive | TAAR1 ag count inactive
O=C(OCC#CCSc1nnc(-c2cccc3ccccc23)o1)c1cccc2[nH]ccc12	TAAR1 antagonist 51, OX1R antag-1 68, OX1R antag-2 67 (no result: GPR7 antagonist) | OX1R Ca confirm 30 | CHO Ca triplic inactive | OX1R HTRF confirm 88 | CHO-K1 HTRF cnt inactive | TAAR1 nonsel count inactive | TAAR1 ant conf inactive | Ga16 nonsel ag inactive | TAAR1 ag count inactive
O=C(Nc1ccc(S(=O)(=O)NCc2ccco2)cc1)c1ccc2ccccc2n1	TAAR1 antagonist 70, OX1R antag-2 45 | OX1R Ca confirm 37 | CHO Ca triplic inactive | OX1R HTRF confirm 66 | CHO-K1 HTRF cnt inactive | TAAR1 nonsel count 38 | TAAR1 ant conf 58 | Ga16 nonsel ag inactive | TAAR1 ag count inactive
CC(C)(O)c1cc2ccc(C#Cc3ccsc3)cc2c(=O)o1	OX1R antag-1 60, OX1R antag-2 71 (no result: GPR7 antagonist) | OX1R Ca confirm 36 | CHO Ca triplic inactive | OX1R HTRF confirm 83 | CHO-K1 HTRF cnt inactive
CN(C)CCN1CCN(C2CN(Cc3ccc(F)cc3)S(=O)(=O)C2)CC1 (configuration not stated)	none (no result: CHO parental Ca, GPR7 antagonist, OX1R antag-1, OX1R antag-2)
O=C(Nc1ccc2nc([C@H]3C[C@H](O)[C@@H](CO)O3)[nH]c2c1)NC(c1ccccc1)c1ccccc1	none (no result: CHO parental Ca, GPR7 antagonist, OX1R antag-1, OX1R antag-2)
Cc1ccc(Cl)cc1NC(=O)Cn1nc(-c2cccs2)ccc1=O	OX1R antag-1 58, OX1R antag-2 98 | OX1R Ca confirm inactive | CHO Ca triplic inactive | OX1R HTRF confirm 61 | CHO-K1 HTRF cnt inactive
O=C(COc1ccccc1[N+](=O)[O-])Nc1ccc(N2CCN(C(=O)c3cccs3)CC2)cc1	TAAR1 antagonist 92 | OX1R Ca confirm 62 | CHO Ca triplic 36 | TAAR1 nonsel count 50 | TAAR1 ant conf 71 | Ga16 nonsel ag 22 | TAAR1 ag count inactive
Cc1ccc(C(C(=O)NC2CCCCC2)N2CCC3(CC2)OCCO3)cc1 (configuration not stated)	none
COc1ccc2c(c1)[nH]c(=O)c1sc3ccccc3c12	OX1R antag-2 71 (no result: TAAR1 antagonist, TAAR1 agonist) | OX1R Ca confirm 39 | CHO Ca triplic inactive | OX1R HTRF confirm 92 | CHO-K1 HTRF cnt inactive
O=S1(=O)CCSC[C@@H](CN2CCCC2)N1	none (no result: CHO parental Ca, GPR7 antagonist, OX1R antag-1, OX1R antag-2)
CC(C)CN(Cc1c(O)ccc2ccccc12)CC(C)C	none
CCN(CC)S(=O)(=O)c1cc(NC(=O)CSCc2c(C)noc2C)ccc1C	OX1R antag-1 46, OX1R antag-2 74 (no result: GPR7 antagonist) | OX1R Ca confirm 36 | CHO Ca triplic inactive | OX1R HTRF confirm 80 | CHO-K1 HTRF cnt inactive
CC(C)C(NS(=O)(=O)c1c(Cl)cccc1Cl)C(=O)OCC(=O)c1c[nH]c2ccccc12 (configuration not stated)	none
NC(=O)c1ccsc1NC(=O)COC(=O)/C=C/c1ccccc1[N+](=O)[O-]	TAAR1 antagonist 78, OX1R antag-1 57 (no result: GPR7 antagonist) | OX1R Ca confirm inactive | CHO Ca triplic inactive | TAAR1 nonsel count 38 | TAAR1 ant conf 60 | Ga16 nonsel ag 14 | TAAR1 ag count inactive
Cc1cc2nn(-c3ccccc3)nc2cc1NC(=O)c1cccs1	OX1R antag-1 61, OX1R antag-2 79 | OX1R Ca confirm inactive | CHO Ca triplic inactive | OX1R HTRF confirm 70 | CHO-K1 HTRF cnt 18
C=CCC[C@H](Cc1ccc(F)cc1)C(=O)OC[C@@H](Cc1c[nH]c2ccccc12)NC(=O)[C@@H](CC=C)CC(=O)N[C@@H](CO)Cc1ccccc1	none (no result: GPR7 antagonist)
COc1ccccc1NS(=O)(=O)c1ccc2oc(SC(C)C(=O)N3CCNC3=O)nc2c1 (configuration not stated)	TAAR1 antagonist 74, OX1R antag-2 32 (no result: GPR7 antagonist) | OX1R Ca confirm 31 | CHO Ca triplic inactive | OX1R HTRF confirm 62 | CHO-K1 HTRF cnt inactive | TAAR1 nonsel count 40 | TAAR1 ant conf 52 | Ga16 nonsel ag 16 | TAAR1 ag count inactive
CN(Cc1c(C(=O)N/N=C/c2ccccc2O)nnn1-c1nonc1N)C1CCCCC1	none (no result: CHO parental Ca, GPR7 antagonist, OX1R antag-1, OX1R antag-2)
COc1cccc(C(=O)Nc2cccc(-c3nnc(-c4ccccc4)o3)c2)c1	TAAR1 antagonist 74 (no result: GPR7 antagonist) | OX1R Ca confirm inactive | CHO Ca triplic inactive | TAAR1 nonsel count 23 | TAAR1 ant conf 56 | Ga16 nonsel ag inactive | TAAR1 ag count inactive
Cc1nc2c(ncn2-c2ccccc2)c(=O)n1NC(=O)CN1CCN(C)CC1	none
